According to ChEMBL document CHEMBL3351416, “Design, synthesis and biological evaluation of novel pyrenyl derivatives as anticancer agents” (Eur J Med Chem, 2015):
Calls of active or inactive are those of the source. The rule behind the calls is not given here.

Tests used:
[1] = system: HepG2; assay: Cytotoxicity against human HepG2 cells assessed as reduction in cell viability after 48 hrs by sulforhodamine B colorimetric assay; assay type: functional, cell-based; settings: HepG2, 48 h
In short: (§1)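 Cell lines were kept at 37°C under 5% CO₂. HepG2, Hepa1-6, HeLa and MCF-7 were grown in DMEM with 10% FBS. Caco-2 was grown in DMEM with 20% FBS. HT-29 was grown in McCoy's medium with 10% FBS. The viability assay used 10-μM doxorubicin as positive control. Values marked * came from a single dose curve.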

[2] = Cytotoxicity against mouse Hepa1-6 cells assessed as reduction in cell viability after 48 hrs by sulforhodamine B colorimetric assay; assay type: functional, cell-based; settings: Hepa1-6, 48 h; in short: as §1
[3] = system: HT-29; assay: Cytotoxicity against human HT-29 cells assessed as reduction in cell viability after 48 hrs by sulforhodamine B colorimetric assay; assay type: functional, cell-based; settings: HT-29, 48 h; in short: as §1
[4] = system: HeLa; assay: Cytotoxicity against human HeLa cells assessed as reduction in cell viability after 48 hrs by sulforhodamine B colorimetric assay; assay type: functional, cell-based; in short: as §1
[5] = system: MCF7; assay: Cytotoxicity against human MCF7 cells assessed as reduction in cell viability after 48 hrs by sulforhodamine B colorimetric assay; assay type: functional, cell-based; settings: MCF7, 48 h; in short: as §1
[6] = Cytotoxicity against human Caco2 cells assessed as reduction in cell viability after 48 hrs by sulforhodamine B colorimetric assay; assay type: functional, cell-based; settings: Caco-2, 48 h; in short: as §1
[7] = system: Hepa1-6; assay: Cytotoxicity against mouse Hepa1-6 cells assessed as reduction in cell viability at 50 uM after 48 hrs by sulforhodamine B colorimetric assay; assay type: functional, cell-based
In short: (§2)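 Primary mouse hepatocytes and Hepa1-6 cells were exposed to graded doses for 48 hrs. Viability was normalized to DMSO-treated cells. Hepa1-6 cells were grown in DMEM with 10% FBS at 37°C under 5% CO₂. 10-μM doxorubicin served as the cytotoxicity positive control.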

[8] = system: Hepatocyte; assay: Cytotoxicity against hepatocytes (unknown origin) assessed as reduction in cell viability at 50 uM after 48 hrs by sulforhodamine B colorimetric assay; assay type: cell-based; in short: as §2
[9] = system: Hepa1-6; assay: Cytotoxicity against mouse Hepa1-6 cells assessed as reduction in cell viability at <5 uM after 48 hrs by sulforhodamine B colorimetric assay; assay type: functional, cell-based; in short: as §2
[10] = system: Hepatocyte; assay: Cytotoxicity against hepatocytes (unknown origin) assessed as reduction in cell viability at <5 uM after 48 hrs by sulforhodamine B colorimetric assay; assay type: cell-based; in short: as §2
[11] = system: HeLa; assay: Induction of apoptosis in human HeLa cells assessed as membrane blebbing at 2 uM after 12 hrs by microscopy; assay type: functional, cell-based
In short: (§3)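 HeLa cells were seeded at 1.5-2.0×10^5 cells/well and treated. Membrane blebbing and cell shrinkage were assessed by light microscopy after 8, 12 or 15 hrs.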

[12] = system: HeLa; assay: Induction of apoptosis in human HeLa cells assessed as membrane blebbing at 2 uM after 8 hrs by microscopy; assay type: functional, cell-based; settings: in the assay text read “12 hrs” for “8 hrs”; in short: as §3
[13] = system: HeLa; assay: Induction of apoptosis in human HeLa cells assessed as membrane blebbing at 2 uM after 15 hrs by microscopy; assay type: functional, cell-based; settings: in the assay text read “12 hrs” for “15 hrs”; in short: as §3
[14] = system: HeLa; assay: Induction of apoptosis in human HeLa cells assessed as PARP cleavage at <10 uM after 12 hrs by Western blotting; assay type: functional, cell-based
In short: (§4)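 HeLa cells were treated for 12 hrs and lysed in 0.5% SDS buffer (50 mM Tris pH 8.0, 1 mM DTT, phosphatase and protease inhibitors). Lysates were western blotted with anti-PARP for full-length and cleaved PARP. 1 μM staurosporine served as positive control.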

[15] = system: HeLa; assay: Induction of apoptosis in human HeLa cells assessed as PARP cleavage at 10 uM after 12 hrs by Western blotting; assay type: functional, cell-based; in short: as §4
[16] = Drug localization in cytoplasmic membrane of human HepG2 cells at 30 uM for 3 hrs by epifluorescent microscopy; assay type: ADME, cell membranes; settings: hepg2, 3 h
[17] = Drug localization in cytoplasmic membrane of human HepG2 cells at 30 uM for 3 hrs by BODIPY TR-labelling based confocal microsocopy; assay type: ADME, cell membranes; settings: hepg2, 3 h
In short: (§5)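 Cells (200,000/well) were seeded on coverslips and incubated overnight at 37°C, then treated for 4 hrs (50 μM) or 3 hrs. They were rinsed with PBS/BSA and stained with 5 µM BODIPY TR-labeled sphingolipids for 30 min at 4°C. Cells were fixed in 4% paraformaldehyde, permeabilized with 0.2% Triton X-100, and examined by confocal microscopy using 1 µm Z-stacks.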

[18] = Drug localization in […] rich regions of cytoplasmic membrane of human HepG2 cells at 3 uM for 2 hrs by BODIPY TR-labeled sphingolipids detection based Western blotting; assay type: ADME, cell-based; settings: hepg2, 2 h
In short: (§6)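 HepG2 cells (1x10^6/plate) were treated for 4 hrs at 5 μM or for 2 hrs at 3 μM, then stained with 5 μM BODIPY TR sphingolipids for 30 min at 4°C. Cells were lysed in PBS with 0.5% Brij-96, and lysates were normalized by BCA. Lysates were separated on a step OptiPrep gradient (2.5–30%) at 125,000 g for 12 hrs. Fractions were analysed for compound fluorescence and blotted for Thy-1, Lyn and GAPDH.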

[19] = Cytotoxicity against human SKOV3 cells assessed as reduction in cell viability after 48 hrs by sulforhodamine B colorimetric assay; assay type: functional, cell-based; settings: SK-OV-3, 48 h
In short: (§7)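 SKOV3 cells and the retrovirally transduced subclone SKOV3-MDR1-M6/6, which overexpresses P-glycoprotein, were grown in BME with 10% FBS at 37°C under 5% CO₂. Cells were exposed to 0-25 μM for 48 hrs. Viability was read by SRB assay and a dose curve was plotted for each cell line. Paclitaxel served as the reference drug.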

[20] = Cytotoxicity against human SKOV3-MDR1-M6/6 cells assessed as reduction in cell viability after 48 hrs by sulforhodamine B colorimetric assay; assay type: functional, cell-based; settings: SKOV3-MDR1-M6/6, 48 h; in short: as §7
[21] = Cytotoxicity against human SKOV3-MDR1-M6/6 cells assessed as reduction in cell viability at 25 uM after 48 hrs by sulforhodamine B colorimetric assay; assay type: functional; in short: as §7
[22] = system: HepG2; assay: Drug localization human HepG2 cells at 50 uM for 4 hrs by epifluorescent microscopy; assay type: ADME, cell-based; settings: hepg2, 4 h
[23] = Drug localization in cytoplasmic membrane of human HepG2 cells at 50 uM for 4 hrs by BODIPY TR-labelling based confocal microsocopy; assay type: ADME, cell membranes; settings: hepg2, 4 h; in short: as §5
[24] = Drug localization in […] rich regions of cytoplasmic membrane of human HepG2 cells at 5 uM for 4 hrs by BODIPY TR-labeled sphingolipids detection based Western blotting; assay type: ADME, cell-based; settings: hepg2, 4 h; in short: as §6

Structure (SMILES)	IC50 [1] [µM]	IC50 [2] [µM]	IC50 [3] [µM]	IC50 [4] [µM]	IC50 [5] [µM]	IC50 [6] [µM]	IC50 [19] [µM]	further results
CN1CCN(CCCCNc2cc3cccc4ccc5cccc2c5c43)CC1	2.4	1.1	4.8	4.1	2.6	7.23	5.5	Activity [7]: Active; Activity [8]: Toxic; Activity [9]: Active; Activity [10]: Non-toxic; Activity [11]: Active; Activity [12]: Active; Activity [13]: Active; Activity [14]: inactive; Activity [15]: Active; Drug uptake [16]: Active; Drug uptake [17]: Active; Drug uptake [18]: Active; IC50 [20]: 6.2 µM
c1cc2ccc3cccc4c(NCCCCCN5CCCCC5)cc(c1)c2c34	18.8	18.3	19.8	18.2	14.1			
c1cc2ccc3cccc4c(NCCCCN5CCCCC5)cc(c1)c2c34	1.4	2.5	2.98	2.6	1.1		5	Activity [7]: Active; Activity [8]: Toxic; Activity [9]: Active; Activity [10]: Non-toxic; Activity [11]: Active; Activity [12]: Active; Activity [13]: Active; Activity [14]: inactive; Activity [15]: Active; Drug uptake [16]: Active; Drug uptake [17]: Active; Drug uptake [18]: Active; IC50 [20]: 6.4 µM
CC(=O)O[C@H]1C(=O)[C@@]2(C)[C@H]([C@H](OC(=O)c3ccccc3)[C@]3(O)C[C@H](OC(=O)[C@H](O)[C@@H](NC(=O)c4ccccc4)c4ccccc4)C(C)=C1C3(C)C)[C@]1(OC(C)=O)CO[C@@H]1C[C@@H]2O [PACLITAXEL]							< 0.001	Activity [21]: 40%
CC(C)COC(=O)Nc1cc2cccc3ccc4cccc1c4c32	30.4	5.9	20.7	16.2		36.3		
O=C(CCCC(=O)N1CCCCC1)Nc1cc2cccc3ccc4cccc1c4c32		> 30	> 30	> 30	> 30			
CN1CCN(C(=O)CCC(=O)Nc2cc3cccc4ccc5cccc2c5c43)CC1	16.9	14.8	19.3	16.8	14.1			
CC(C)COCNc1cc2cccc3ccc4cccc1c4c32	39.6	9.9	14	9.8		> 50		Drug uptake [22]: Active; Drug uptake [23]: Active; Drug uptake [24]: Active
O=C(CCC(=O)N1CCCCC1)Nc1cc2cccc3ccc4cccc1c4c32	> 30	> 30		> 30				
